Screening results from PubChem BioAssay.
Hits are enriched below; roughly 4.4% of the tested compounds scored in any of these assays.
AI-2 QS mod: Vibrio harveyi AI-2 quorum sensing modulators, primary screen, JMH597 strain, luminescence/OD600 ratio; activity change, % at 7.5 µM; Vibrio harveyi JMH597 AI-2 luminescence/OD600 ratio, 9 h; active compounds read low; strain lacks LuxN and CqsS sensors; 0 = neutral-control median; AID 2094, 2009; hit rate 0.4% among 300,000; in the data active = activity change below about -75%, passing the limit was not always enough;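 also: luminescence divided by OD600 gain over 9 h not by final OD600 alone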
m5-HT2A agonist: mouse Htr2a agonists via beta-arrestin recruitment, primary screen, cell-based, luminescence; 5-hydroxytryptamine receptor 2A (Mus musculus), P35363; CHO-K1 mHTR2A beta-arrestin complementation; percent of 30 µM serotonin response; activation, % at 7.6 µM; hit rate 0.66% among 360,000; AID 624169, 2012;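 active = activation above a run cutoff, the mean activation of all tested compounds plus 3 SD, cut at about 14% in these data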
Target sequence (P35363 whole entry, looked up): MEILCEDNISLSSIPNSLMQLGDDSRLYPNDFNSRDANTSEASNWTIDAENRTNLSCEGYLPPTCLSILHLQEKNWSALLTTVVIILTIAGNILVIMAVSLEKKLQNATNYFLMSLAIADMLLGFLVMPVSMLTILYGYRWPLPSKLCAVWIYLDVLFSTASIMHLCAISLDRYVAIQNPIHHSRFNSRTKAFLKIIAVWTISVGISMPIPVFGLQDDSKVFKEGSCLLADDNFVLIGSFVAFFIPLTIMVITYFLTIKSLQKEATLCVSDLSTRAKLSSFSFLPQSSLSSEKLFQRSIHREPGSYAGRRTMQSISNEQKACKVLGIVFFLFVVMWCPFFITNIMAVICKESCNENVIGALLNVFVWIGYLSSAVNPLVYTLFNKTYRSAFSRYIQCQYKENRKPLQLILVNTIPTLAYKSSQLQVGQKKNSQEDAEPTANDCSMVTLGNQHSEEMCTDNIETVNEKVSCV
MsrA act: bovine MsrA enzyme activators, primary screen, biochemical, absorbance, HTS | Methionine sulfoxide reductase A (Bos taurus) | hit rate 0.3% among 360,000 | purified bovine MsrA, absorbance read-out | activation, % at 10.6 µM; in the data active = activation above about 7.5%
MsrA inhibitor: bovine MsrA enzyme inhibitors, primary screen, biochemical, absorbance, HTS; Methionine sulfoxide reductase A (Bos taurus); purified bovine MsrA, absorbance read-out; inhibition, % at 15.5 µM; hit rate 0.75% among 360,000; in the data active = inhibition above about 4.5%
TbMetRS inhib: T. brucei MetRS inhibitors, primary screen, biochemical, luminescence. AID 624268, 2012. hit rate 0.4% among 360,000. inhibition, % at 11.9 µM. purified T. brucei MetRS, ATP depletion, Kinase-Glo luminescence;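 active = inhibition above a per-plate cutoff of the control wells' mean inhibition plus 3 SD, cut at about 5.5% in these data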
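Dosing: 11.9 µM single point; system: parasite MetRS enzyme; technique: luminescence of leftover ATP; times: 15 min enzyme-compound preincubation, 2 h reaction, 10 min detection, 25 °C; replicates: each compound tested once; read-out basis: percent inhibition relative to median high and low control wells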
AHR activator: AHR activators, primary screen, cell-based, luminescence, luciferase reporter, human; Aryl hydrocarbon receptor (Homo sapiens), P35869; AHR-responsive luciferase reporter cells; activation, % at 5 µM; hit rate 2.5% among 320,000; AID 2796, 2010; in the data active = activation above about 47%
MsrA activ conf: bovine MsrA activators, retest, confirmation, biochemical, absorbance, HTS. shares compounds with MsrA act. purified bovine MsrA, absorbance read-out. activation, % at 10.6 µM. hit rate 12% among 1,000; in the data active = activation above about 4%;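 also: enzyme coupled to thioredoxin and thioredoxin reductase with NADPH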
MOR ag counter: OPRM1 agonists via beta-arrestin recruitment, confirmation, counter-screen for mouse HTR2A agonist project, cell-based, luminescence, single concentration; shares compounds with m5-HT2A agonist; U2OS OPRM1 beta-arrestin PathHunter; DMSO 0%, DAMGO 9.3 µM 100%; activation, % at 9.3 µM; hit rate 5.3% among 2,300; AID 624380, 2012;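 active = mean activation above the mean of DMSO-only wells plus 3 SD, cut at about 0.5% in these data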
HTR2A ag conf: mouse HTR2A agonists, beta-arrestin recruitment, confirmation, cell-based, luminescence, CHO-K1 PathHunter, triplicate; activation, % at 7.6 µM; DMSO 0%, 30 µM serotonin 100%; shares compounds with m5-HT2A agonist; hit rate 19% among 2,300; AID 624381, 2012;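 active = mean activation across triplicates above the hit threshold derived in the original primary screen, cut at about 15% in these data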
Tb MetRS conf: T. brucei MetRS inhibitors, confirmation, biochemical, luminescence. hit rate 93% among 1,400. shares compounds with TbMetRS inhib. T. brucei MetRS enzyme, luminescence (ATP depletion). inhibition, % at 11.9 µM. AID 624412, 2012; in the data active = inhibition above about 7%
Jurkat cytotox: Jurkat T cell cytotoxicity, cytotoxicity control for T. brucei MetRS inhibitor project, luminescence, high throughput; shares compounds with TbMetRS inhib; Jurkat cells viability, ATP luminescence; inhibition, % at 8.3 µM; hit rate 12% among 1,400; in the data active = inhibition above about 15%
TbMetRS FP orth: T. brucei MetRS inhibitors, orthogonal assay for T. brucei MetRS inhibitor project, biochemical, fluorescence polarization; shares compounds with TbMetRS inhib; purified T. brucei MetRS; inhibition, % at 11.9 µM; hit rate 44% among 1,400; AID 651607, 2012; in the data active = inhibition above about 17%
Hits are given with their value; . = inactive; / = no result shown.

SMILES	AI-2 QS mod	m5-HT2A agonist	MsrA act	MsrA inhibitor	TbMetRS inhib	AHR activator	MsrA activ conf	others
NCCNc1ccc([N+](=O)[O-])c2cccnc12	.	22	.	.	.	.	/	MOR ag counter=.;HTR2A ag conf=.
CNC(=S)N1CCn2cccc2C1c1cccnc1 (centres undefined)	.	.	20	.	.	.	.
CC(O)CNc1ccc([N+](=O)[O-])c2cccnc12 (centres undefined)	.	.	.	.	.	.	/
COC(=O)C1=C(c2c(C)noc2C)C[C@@H]2CC[C@H]1N2C(=O)N1CCc2cc(OC)c(OC)cc2C1	/	.	.	/	.	.	/
O=P(CN1CCN(c2ccccc2)CC1)(N1CCCCC1)N1CCCCC1	.	14.5	.	.	.	.	/	MOR ag counter=.;HTR2A ag conf=19.6
Cc1nc2ccccc2c(=O)n1/N=C/c1cc(Br)cc(Br)c1O	.	.	.	.	.	.	/
C[C@]12CCC3[C@@H](CCC4=CC(=O)CC[C@@]43CO)C1CCC2=O (some centres undefined)	.	.	.	.	.	.	/
COC(=O)C1=C(c2ccc(S(C)(=O)=O)cc2)C[C@@H]2CC[C@H]1N2C(=O)NCCCOC(C)C	.	.	.	.	.	.	/
COC(=O)C1=C(c2ccc(F)cc2OCc2ccccc2)C[C@@H]2CC[C@H]1N2C(=O)NCC1CC1	/	.	8.4	.	.	.	.
O=P(C(c1ccc2c(c1)OCO2)N1CCOCC1)(N1CCOCC1)N1CCOCC1 (centres undefined)	.	.	13	.	.	.	.
O=S1(=O)N(CCN2CC=C(c3c[nH]c4cc(F)ccc34)CC2)c2cccc3c2N1CCC3	/	.	7.8	.	.	.	.
CC12CCC(=O)C=C1CC(O)C1C2CCC2(C)C1CCC2(C)O (centres undefined)	/	.	.	.	.	/	/
Cc1nn(Cc2ccccc2)c(C)c1C(=O)O	.	15.4	.	.	.	.	/	MOR ag counter=0.6;HTR2A ag conf=.
NCCc1c[nH]c2ccc(C(N)=O)cc12	/	27.7	.	.	.	.	/	MOR ag counter=.;HTR2A ag conf=14.8
COC(=O)C1=C(c2ccc(OC)c(OC)c2)C[C@@H]2CC[C@H]1N2C(=O)N1CCCC1	/	.	.	.	.	.	/
Cn1ncnc2c(=O)n(C)c(=O)nc1-2	-81	.	14	/	40	.	12	Tb MetRS conf=21;Jurkat cytotox=87;TbMetRS FP orth=.
COC(=O)C1=C(c2c(C)noc2C)C[C@@H]2CC[C@H]1N2C(=O)NCc1ccc(C(F)(F)F)cc1	/	.	.	.	.	.	/
Cc1nn(Cc2ccccc2)c(C)c1C(=O)NCc1ccccc1F	.	.	.	.	.	.	/
COc1ccc(CCNCc2ccccc2F)cc1	.	.	.	.	.	.	/
